From publication PMC10795913 (The Journal of Clinical Endocrinology and Metabolism, 2023)
Marks after values point to notes of the source that are not given here.

Assays:
[1] = tested on: patients with type 2 diabetes; experiment: Antidrug antibody; type: in vivo, human
native GIP (nGIP) = target: T1, native GIP (nGIP) (Homo sapiens, UniProt P09681); experiment: Cross-reactive ADA binding to nGIP; type: in vivo; settings: N = 5025
T1 sequence (P09681 52-93 limits assumed): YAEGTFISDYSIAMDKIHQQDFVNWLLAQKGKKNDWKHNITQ

native GLP-1 (nGLP-1) = experiment: Cross-reactive ADA binding to nGLP-1; type: in vivo, human; settings: N = 5025
GIPR = target: T2, GIPR (Homo sapiens, UniProt P48546); experiment: Cell-based assay for NAb against TZP activity on GIPR; type: in vivo; settings: N = 5025
T2 sequence (P48546 22-466): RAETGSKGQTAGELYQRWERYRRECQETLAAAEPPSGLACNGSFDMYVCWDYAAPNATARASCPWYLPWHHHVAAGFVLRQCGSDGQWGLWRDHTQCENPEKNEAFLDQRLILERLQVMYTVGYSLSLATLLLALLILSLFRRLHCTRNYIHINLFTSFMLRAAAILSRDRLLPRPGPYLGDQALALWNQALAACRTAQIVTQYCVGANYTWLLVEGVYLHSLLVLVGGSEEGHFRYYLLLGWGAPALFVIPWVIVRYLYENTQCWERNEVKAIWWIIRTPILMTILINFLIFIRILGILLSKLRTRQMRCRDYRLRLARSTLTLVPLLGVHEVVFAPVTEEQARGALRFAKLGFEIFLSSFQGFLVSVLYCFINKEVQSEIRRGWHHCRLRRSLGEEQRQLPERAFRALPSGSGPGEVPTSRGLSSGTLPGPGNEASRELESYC

GLP-1R = GLP-1R (Homo sapiens, UniProt P43220); experiment: Cell-based assay for NAb against TZP activity on GLP-1R; type: in vivo; settings: N = 5025
GLP-1R, sequence (P43220 24-463): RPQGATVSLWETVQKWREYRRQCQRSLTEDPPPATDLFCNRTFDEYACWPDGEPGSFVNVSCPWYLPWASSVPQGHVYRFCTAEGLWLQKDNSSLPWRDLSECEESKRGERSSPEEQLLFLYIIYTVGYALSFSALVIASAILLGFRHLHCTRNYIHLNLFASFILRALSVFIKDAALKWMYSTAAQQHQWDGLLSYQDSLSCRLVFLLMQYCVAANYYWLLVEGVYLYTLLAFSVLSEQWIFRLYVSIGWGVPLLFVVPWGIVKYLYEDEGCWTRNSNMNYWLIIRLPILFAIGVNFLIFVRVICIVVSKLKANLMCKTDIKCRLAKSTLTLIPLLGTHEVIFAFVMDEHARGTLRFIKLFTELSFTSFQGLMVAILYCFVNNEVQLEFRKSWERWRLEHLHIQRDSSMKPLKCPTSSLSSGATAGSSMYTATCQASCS

[2] = tested on: patients with type 2 diabetes; experiment: Hypersensitivity reactions by TE ADA status; type: in vivo, human
Method in brief: (§1)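 Hypersensitivity or injection site reactions during the planned treatment period were tabulated by dose group. Patients were split by treatment-emergent ADA status (TE ADA+ vs TE ADA–). Analysis was descriptive and non-randomized.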

[3] = tested on: patients with type 2 diabetes; experiment: Injection site reactions by TE ADA status; type: in vivo, human
Method in brief: as §1

[4] = Tirzepatide pharmacokinetics; type: in vivo, human
patients = settings: different assays, not directly comparable; cited from earlier work
[5] = TZP 5 mg, TE ADA status not evaluable
[6] = TZP 10 mg, TE ADA status not evaluable
[7] = TZP all doses, TE ADA status not evaluable

## CC[C@H](C)[C@H](NC(=O)[C@H](CC(C)C)NC(=O)[C@H](Cc1c[nH]c2ccccc12)NC(=O)[C@H](CCC(N)=O)NC(=O)[C@@H](NC(=O)[C@H](Cc1ccccc1)NC(=O)[C@H](C)NC(=O)[C@H](CCCCNC(=O)COCCOCCNC(=O)COCCOCCNC(=O)CC[C@H](NC(=O)CCCCCCCCCCCCCCCCCCC(=O)O)C(=O)O)NC(=O)[C@H](CCC(N)=O)NC(=O)[C@H](C)NC(=O)[C@@H](NC(=O)[C@H](CCCCN)NC(=O)[C@H](CC(=O)O)NC(=O)[C@H](CC(C)C)NC(=O)C(C)(C)NC(=O)[C@@H](NC(=O)[C@H](CO)NC(=O)[C@H](Cc1ccc(O)cc1)NC(=O)[C@H](CC(=O)O)NC(=O)[C@H](CO)NC(=O)[C@@H](NC(=O)[C@H](Cc1ccccc1)NC(=O)[C@@H](NC(=O)CNC(=O)[C@H](CCC(=O)O)NC(=O)C(C)(C)NC(=O)[C@@H](N)Cc1ccc(O)cc1)[C@@H](C)O)[C@@H](C)O)[C@@H](C)CC)[C@@H](C)CC)C(C)C)C(=O)N[C@@H](C)C(=O)NCC(=O)NCC(=O)N1CCC[C@H]1C(=O)N[C@@H](CO)C(=O)N[C@@H](CO)C(=O)NCC(=O)N[C@@H](C)C(=O)N1CCC[C@H]1C(=O)N1CCC[C@H]1C(=O)N1CCC[C@H]1C(=O)N[C@@H](CO)C(N)=O [tirzepatide]
[1]; SURPASS Japan-Combo, N 443
  Time to first TE ADA+ titer ≤4 wk: 1 (0.2) n (%)
  Time to first TE ADA+ titer ≤12 wk: 32 (7.2) n (%)
  Time to first TE ADA+ titer ≤40 wk: 209 (47.2) n (%)
  Time to first TE ADA+ titer ≤52 wk: 244 (55.1) n (%)
[1]; SURPASS Japan-Combo, N 443, flexibility of visit windows
  Time to first TE ADA+ titer ≤78 wk: 257 (58.0)^a n (%)
[1]; SURPASS Japan-Mono, N 476
  Time to first TE ADA+ titer ≤4 wk: 4 (0.8) n (%)
  Time to first TE ADA+ titer ≤12 wk: 51 (10.7) n (%)
  Time to first TE ADA+ titer ≤24 wk: 182 (38.2) n (%)
  Time to first TE ADA+ titer ≤40 wk: 278 (58.4) n (%)
  Time to first TE ADA+ titer ≤52 wk: 312 (65.5) n (%)
[1]; SURPASS Japan-Mono, N 476, flexibility of visit windows
  Time to first TE ADA+ titer ≤78 wk: 322 (67.6)^a n (%)
[1]; SURPASS-1, N 351
  Time to first TE ADA+ titer ≤4 wk: 0 n (%)
  Time to first TE ADA+ titer ≤12 wk: 16 (4.6) n (%)
  Time to first TE ADA+ titer ≤24 wk: 90 (25.6) n (%)
  Time to first TE ADA+ titer ≤40 wk: 155 (44.2) n (%)
[1]; SURPASS-1, N 351, flexibility of visit windows
  Time to first TE ADA+ titer ≤52 wk: 174 (49.6)^a n (%)
[1]; SURPASS-2, N 1393
  Time to first TE ADA+ titer ≤4 wk: 6 (0.4) n (%)
  Time to first TE ADA+ titer ≤12 wk: 91 (6.5) n (%)
  Time to first TE ADA+ titer ≤24 wk: 352 (25.3) n (%)
  Time to first TE ADA+ titer ≤40 wk: 639 (45.9) n (%)
[1]; SURPASS-2, N 1393, flexibility of visit windows
  Time to first TE ADA+ titer ≤52 wk: 704 (50.5)^a n (%)
[1]; SURPASS-3, N 1062
  Time to first TE ADA+ titer ≤4 wk: 12 (1.1) n (%)
  Time to first TE ADA+ titer ≤12 wk: 80 (7.5) n (%)
  Time to first TE ADA+ titer ≤24 wk: 266 (25.0) n (%)
  Time to first TE ADA+ titer ≤40 wk: 466 (43.9) n (%)
  Time to first TE ADA+ titer ≤52 wk: 518 (48.8) n (%)
[1]; SURPASS-3, N 1062, flexibility of visit windows
  Time to first TE ADA+ titer ≤78 wk: 536 (50.5)^a n (%)
[1]; SURPASS-4, N 956
  Time to first TE ADA+ titer ≤4 wk: 7 (0.7) n (%)
  Time to first TE ADA+ titer ≤12 wk: 62 (6.5) n (%)
  Time to first TE ADA+ titer ≤24 wk: 190 (19.9) n (%)
  Time to first TE ADA+ titer ≤40 wk: 300 (31.4) n (%)
  Time to first TE ADA+ titer ≤52 wk: 367 (38.4) n (%)
  Time to first TE ADA+ titer ≤78 wk: 389 (40.7) n (%)
  Time to first TE ADA+ titer ≤104 wk: 399 (41.7) n (%)
[1]; SURPASS-5, N 344
  Time to first TE ADA+ titer ≤4 wk: 3 (0.9) n (%)
  Time to first TE ADA+ titer ≤12 wk: 26 (7.6) n (%)
  Time to first TE ADA+ titer ≤24 wk: 89 (25.9) n (%)
  Time to first TE ADA+ titer ≤40 wk: 160 (46.5) n (%)
[1]; SURPASS-5, N 344, flexibility of visit windows
  Time to first TE ADA+ titer ≤52 wk: 178 (51.7)^a n (%)
[1]; baseline, 7 SURPASS phase 3 trials pooled, TE ADA-evaluable TZP-treated N = 5025
  Preexisting ADA: 353 (7.0) n (%)
[1]; postbaseline, 7 trials pooled, N = 5025
  TE ADA+: 2570 (51.1) n (%)
Native GIP (nGIP); baseline
  Cross-reactive binding ADA to nGIP: 97 (1.9) n (%)
Native GIP (nGIP); postbaseline
  Cross-reactive binding ADA to nGIP: 1705 (33.9) n (%)
Native GLP-1 (nGLP-1); baseline
  Cross-reactive binding ADA to nGLP-1: 34 (0.7) n (%)
Native GLP-1 (nGLP-1); postbaseline
  Cross-reactive binding ADA to nGLP-1: 716 (14.2) n (%)
GIPR; baseline
  NAb against TZP activity on GIP R: 2 (<0.1) n (%)
GIPR; postbaseline
  NAb against TZP activity on GIP R: 94 (1.9) n (%)
GLP-1R; baseline
  NAb against TZP activity on GLP-1 R: 2 (<0.1) n (%)
GLP-1R; postbaseline
  NAb against TZP activity on GLP-1 R: 107 (2.1) n (%)
[2]; TZP 5 mg, TE ADA+, n 815
  Hypersensitivity reactions, %: 3.93%
  Hypersensitivity reactions, m (number of patients with specified reaction): 32
[2]; TZP 5 mg, TE ADA–, n 855
  Hypersensitivity reactions, %: 3.04%
  Hypersensitivity reactions, m (number of patients with specified reaction): 26
[2]; TZP 10 mg, TE ADA+, n 858
  Hypersensitivity reactions, %: 3.61%
  Hypersensitivity reactions, m (number of patients with specified reaction): 31
[2]; TZP 10 mg, TE ADA–, n 812
  Hypersensitivity reactions, %: 3.2%
  Hypersensitivity reactions, m (number of patients with specified reaction): 26
[2]; TZP 15 mg, TE ADA+, n 897
  Hypersensitivity reactions, %: 4.79%
  Hypersensitivity reactions, m (number of patients with specified reaction): 43
[2]; TZP 15 mg, TE ADA–, n 788
  Hypersensitivity reactions, %: 2.66%
  Hypersensitivity reactions, m (number of patients with specified reaction): 21
[2]; TZP all doses, TE ADA+, n 2570
  Hypersensitivity reactions, %: 4.12%
  Hypersensitivity reactions, m (number of patients with specified reaction): 106
[2]; TZP all doses, TE ADA–, n 2455
  Hypersensitivity reactions, %: 2.97%
  Hypersensitivity reactions, m (number of patients with specified reaction): 73
[2]; TZP-treated patients
  Anaphylactic reactions: No anaphylactic reactions
[2]; in vivo
  Severity of hypersensitivity events in TE ADA+ patients: mostly mild to moderate
[3]; [5]
  Injection site reactions, %: 0.06%
  Injection site reactions, m (number of patients with specified reaction): 1
[3]; TZP 5 mg, TE ADA+, n 815
  Injection site reactions, %: 3.07%
  Injection site reactions, m (number of patients with specified reaction): 25
[3]; TZP 5 mg, TE ADA–, n 855
  Injection site reactions, %: 0.82%
  Injection site reactions, m (number of patients with specified reaction): 7
[3]; [6]
  Injection site reactions, %: 0.06%
  Injection site reactions, m (number of patients with specified reaction): 1
[3]; TZP 10 mg, TE ADA+, n 858
  Injection site reactions, %: 4.43%
  Injection site reactions, m (number of patients with specified reaction): 38
[3]; TZP 10 mg, TE ADA–, n 812
  Injection site reactions, %: 0.86%
  Injection site reactions, m (number of patients with specified reaction): 7
[3]; TZP 15 mg, TE ADA status not evaluable
  Injection site reactions, m (number of patients with specified reaction): 0
[3]; TZP 15 mg, TE ADA+, n 897
  Injection site reactions, %: 6.24%
  Injection site reactions, m (number of patients with specified reaction): 56
[3]; TZP 15 mg, TE ADA–, n 788
  Injection site reactions, %: 0.51%
  Injection site reactions, m (number of patients with specified reaction): 4
[3]; [7]
  Injection site reactions, %: 0.04%
  Injection site reactions, m (number of patients with specified reaction): 2
[3]; TZP all doses, TE ADA+, n 2570
  Injection site reactions, %: 4.63%
  Injection site reactions, m (number of patients with specified reaction): 119
[3]; TZP all doses, TE ADA–, n 2455
  Injection site reactions, %: 0.73%
  Injection site reactions, m (number of patients with specified reaction): 18
[3]; all events
  Severity of injection site reactions: nonserious and nonsevere
[3]; all were TE ADA+
  Patients who discontinued study drug because of injection site reactions: Four
[4]; graphical comparison, ADA detected vs not detected and by titer
  Apparent clearance (CL/F): effect of ADA status or ADA titer: not affected
[4]; in vivo
  Relationship between NAb and TZP concentration: No relationship

## albiglutide
patients
  ADA incidence in published studies: 2.5%
